Laboratory results from ChEMBL document CHEMBL4041479, “Piperlongumine (piplartine) and analogues: Antiproliferative microtubule-destabilising agents” (Eur J Med Chem, 2017).
The source made the active and inactive calls. The calls are words filed in the database; no cut-off is given here.

Columns and labels:
[1] = species on record: Homo sapiens; test: Induction of tubulin depolymerization in human Jurkat cells at 1 uM after 4 hrs by Western blot method; type: cell-based
Summary of the method: (§1)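 MCF-7 (1×10^6/well) or Jurkat cells were treated for 4 h with 1–20 μM or 0.1% ethanol. Cells were lysed in microtubule-preserving buffer (0.1 M PIPES pH 6.9, 2 M glycerol, 5 mM MgCl2, 2 mM EGTA, 0.5% Triton X-100, 4 μM paclitaxel) and centrifuged at 20,000g for 45 min. Soluble (supernatant) and polymer (pellet) fractions, 30 μg protein each, were immunoblotted for α-tubulin with a GAPDH loading control. Three experiments.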

[2] = species on record: Homo sapiens; test: Induction of tubulin depolymerization in human MCF7 cells at 1 uM after 4 hrs by Western blot method; type: cell-based; summary of the method: as §1
[3] = test system: MCF-10A; test: Cytotoxicity in human MCF10A cells at 5 uM at 24 hrs by alamarBlue assay; type: cell-based
[4] = test system: MCF7; test: Antiproliferative activity in human MCF7 cells assessed as cell viability after 48 hrs by alamarBlue assay; type: functional, cell-based; settings: MCF7, 48 h
Summary of the method: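 Cells were seeded at 2.5×10^4 cells/mL and treated after 24 h with vehicle (0.1% v/v ethanol) or a dose range (0.1–20 μM) for 48 h at 37 °C in 5% CO2. Media-only blanks were subtracted, and viability is given as % of vehicle. Sextuplicate wells, three independent experiments.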

[5] = test system: MCF-10A; test: Cytotoxicity in human MCF10A cells at 1 uM after 24 to 48 hrs by alamarBlue assay; type: cell-based
[6] = test system: MCF-10A; test: Cytotoxicity in human MCF10A cells at 5 uM at 48 hrs by alamarBlue assay; type: cell-based
[7] = species on record: Homo sapiens; test: Disruption of microtubule network in human MCF7 cells at 100 nM after 16 hrs by immunofluorescence analysis; type: cell-based
Summary of the method: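 MCF-7 cells were seeded at 1×10^5 cells/mL on chamber slides and treated for 16 h (vehicle 1% ethanol). Cells were fixed 20 min in 4% paraformaldehyde, permeabilised in 0.5% Triton X-100 and blocked in 5% BSA/PBST. Staining used anti-α-tubulin–FITC (DM1A) for 2 h at rt, then Alexa Fluor 488 for 1 h, with DAPI counterstain. Imaging was by confocal microscopy; three independent experiments.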

[8] = species on record: Homo sapiens; test: Binding affinity to colchicine-binding site of beta tubulin in human MCF7 cells assessed as inhibition of formation of protein-N,N'-Ethylene-bis(iodoacetamide) adduct at 10 uM after 2 hrs by Western blot method; type: cell-based
Summary of the method: (§2)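 MCF-7 or HT-29 cells were exposed to test agent or ethanol vehicle (0.1% v/v) for 2 h, with MCF-7 seeded at 1×10^6 cells/well overnight beforehand. Selected samples then received N,N'-ethylene-bis(iodoacetamide) for a further 1.5 h. Cells were washed in cold PBS, lysed in Laemmli buffer and run on SDS-PAGE. Three independent experiments.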

[9] = species on record: Homo sapiens; test: Binding affinity to colchicine-binding site of beta tubulin in human HT-29 cells assessed as inhibition of formation of protein-N,N'-Ethylene-bis(iodoacetamide) adduct at 10 uM after 2 hrs by Western blot method; type: cell-based; summary of the method: as §2
[10] = test system: MCF7; test: Induction of reactive oxygen species generation in human MCF7 cells assessed as decrease in cell viability at 0.1 to 10 uM in presence of N-acetyl cysteine after 48 hrs by alamarBlue assay; type: functional, cell-based
Summary of the method: (§3)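 MCF-7 cells were seeded at 2.5×10^4 cells/mL and left to adhere. They were pre-treated 1 h with N-acetyl cysteine (1 mM) or Trolox (100 μM), then exposed to test agents for 48 h. Viability was measured by alamarBlue fluorescence as % of ethanol vehicle control. Mean of three independent experiments.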

[11] = test system: MCF7; test: Induction of reactive oxygen species generation in human MCF7 cells assessed as decrease in cell viability at 100 nM in presence of N-acetyl cysteine after 48 hrs by alamarBlue assay; type: functional, cell-based; summary of the method: as §3
[12] = test system: MCF7; test: Induction of reactive oxygen species generation in human MCF7 cells assessed as decrease in cell viability at 10 uM in presence of N-acetyl cysteine after 48 hrs by alamarBlue assay; type: functional, cell-based; summary of the method: as §3

**Q.** What does the source list for `CC(=O)O[C@H]1C(=O)[C@@]2(C)[C@H]([C@H](OC(=O)c3ccccc3)[C@]3(O)C[C@H](OC(=O)[C@H](O)[C@@H](NC(=O)c4ccccc4)c4ccccc4)C(C)=C1C3(C)C)[C@]1(OC(C)=O)CO[C@@H]1C[C@@H]2O`?
**A.** Activity [1]: inactive; Activity [2]: inactive

**Q.** How did the Activity [3] turn out when `COc1cccc(/C=C/C(=O)N2CCC=CC2=O)c1` was run?
**A.** Its Activity is > 90%.

**Q.** And the IC50 [4]?
**A.** Its IC50 is 7.5 µM.

**Q.** And the Activity [5]?
**A.** Its Activity is “Non-Toxic”.

**Q.** And the Activity [6]?
**A.** Its Activity is > 80%.

**Q.** With `COc1ccc(/C=C\c2cc(OC)c(OC)c(OC)c2)cc1O` as the compound, how does the Activity [7] read?
**A.** The Activity was “Active”.

**Q.** What about the inhibition [8] of the same compound?
**A.** Its inhibition is “Active”.

**Q.** And the inhibition [9]?
**A.** The inhibition was “Active”.

**Q.** And the Activity [10]?
**A.** The Activity was “inactive”.

**Q.** What about the Activity [11] of the same compound?
**A.** Its Activity is “inactive”.

**Q.** With `COc1ccc(/C=C(\C)C(=O)c2cc(OC)c(OC)c(OC)c2)cc1O` as the compound, how does the Activity [12] read?
**A.** Its Activity is “inactive”.

**Q.** With `COc1cc(C(=O)/C=C/c2ccc(N(C)C)cc2)cc(OC)c1OC` as the compound, how does the Activity [12] read?
**A.** The Activity was “inactive”.
